According to ChEMBL document CHEMBL1149790, “Synthesis of some novel thiourea derivatives obtained from 5-[(4-aminophenoxy)methyl]-4-alkyl/aryl-2,4-dihydro-3H-1,2,4-triazole-3-thiones and evaluation as antiviral/anti-HIV and anti-tuberculosis agents” (Eur J Med Chem, 2008):
Values after ≈ are worked out from the molar mass of the structure shown.

Key:
Punta Toro virus = assay: Antiviral activity against Punta Toro virus in african green monkey Vero cells assessed as reduction of virus-induced cytopathogenicity; type: functional
Procedure, shortened: (§1)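 Confluent cell monolayers (E6SM, HEL, HeLa or Vero, per line) inoculated with 100 CCID50 virus; 1 h adsorption, residual virus removed, then incubated with compound at 400, 200, 100 … µg/ml. Cytopathicity scored once complete in untreated virus controls; MIC = concentration inhibiting virus-induced cytopathicity.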

[1] = system: Vesicular stomatitis virus; assay: Antiviral activity against vesicular stomatitis virus in human HeLa cells assessed as inhibition of virus-induced cytopathogenicity; type: functional; procedure, shortened: as §1
[2] = Cytotoxicity against human HEL cells assessed as reduction of cell growth; type: cell-based
Procedure, shortened: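 HEL cells; CC50 = compound concentration reducing cell growth by 50%.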

[3] = system: Human immunodeficiency virus 1; assay: Antiviral activity against HIV1 3B in human MT4 cells assessed as protection against virus-induced cytopathogenicity by MTT assay; type: functional, organism-based; set-up: Activity: concentration or dose not given beside the values; details: for IC50: Human immunodeficiency virus 1, 3B, MT4
Procedure, shortened: (§2)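 MT-4 cells at 6 × 10⁵ cells/ml infected with HIV-1 IIIB or HIV-2 ROD at 100–300 CCID50; compounds in serial five-fold dilutions, triplicate mock- and virus-infected wells. MTT viability read at 540 and 690 nm after 5 days, median OD of three wells; EC50 = 50% protection from viral cytopathic effect.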

Human alphaherpesvirus 2 [4] = assay: Antiviral activity against HSV2 G in human E6SM cells assessed as reduction of virus-induced cytopathogenicity; type: functional; details: Human alphaherpesvirus 2, G; procedure, shortened: as §1
Human alphaherpesvirus 1 [5] = assay: Antiviral activity against HSV1 KOS in human HEL cells assessed as reduction of virus-induced cytopathogenicity; type: functional; details: Human alphaherpesvirus 1, KOS; procedure, shortened: as §1
Human alphaherpesvirus 1 [6] = assay: Antiviral activity against HSV1 KOS in human E6SM cells assessed as reduction of virus-induced cytopathogenicity; type: functional; details: Human alphaherpesvirus 1, KOS; procedure, shortened: as §1
Coxsackievirus B4 [7] = assay: Antiviral activity against Coxsackie virus B4 in african green monkey Vero cells assessed as reduction of virus-induced cytopathogenicity; type: functional; details: Enterovirus B; procedure, shortened: as §1
[8] = system: Mammalian orthoreovirus 1; assay: Antiviral activity against Reo virus 1 in african green monkey Vero cells assessed as reduction of virus-induced cytopathogenicity; type: functional; procedure, shortened: as §1
Sindbis virus = assay: Antiviral activity against Sindbis virus in african green monkey Vero cells assessed as reduction of virus-induced cytopathogenicity; type: functional; procedure, shortened: as §1
Human alphaherpesvirus 1 [9] = assay: Antiviral activity against thymidine kinase deficient and acyclovir resistant HSV1 KOS in human E6SM cells assessed as reduction of virus-induced cytopathogenicity; type: functional; details: Human alphaherpesvirus 1, KOS; procedure, shortened: as §1
[10] = Cytotoxicity against human HeLa cells; type: cell-based
Procedure, shortened: (§3)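 Uninfected cell cultures exposed to test compounds alongside antiviral assays; minimum cytotoxic concentration (MCC) = concentration causing a microscopically detectable alteration of cell morphology.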

Vero = assay: Cytotoxicity against african green monkey Vero cells; type: cell-based; details: chlorocebus sabaeus; procedure, shortened: as §3
[11] = system: Human immunodeficiency virus 2; assay: Antiviral activity against HIV2 ROD in human MT4 cells assessed as protection against virus-induced cytopathogenicity by MTT assay; type: functional, organism-based; set-up: Activity: concentration or dose not given beside the values; details: for IC50: Human immunodeficiency virus 2, ROD, MT4; procedure, shortened: as §2
Human alphaherpesvirus 3 [12] = assay: Antiviral activity against TK- VZV 07/1 infected HEL cells assessed as reduction in virus plaque formation; type: functional, organism-based; details: Human alphaherpesvirus 3, 07/1, HEL
Human alphaherpesvirus 1 [13] = assay: Antiviral activity against thymidine kinase deficient and acyclovir resistant HSV1 KOS in human HEL cells assessed as reduction of virus-induced cytopathogenicity; type: functional; details: Human alphaherpesvirus 1, KOS; procedure, shortened: as §1
Human betaherpesvirus 5 [14] = assay: Antiviral activity against human cytomegalovirus Davis infected HEL cells assessed as reduction in virus plaque formation; type: functional, organism-based; details: Human betaherpesvirus 5, Davis
[15] = system: Respiratory syncytial virus; assay: Antiviral activity against respiratory syncytial virus in human HeLa cells assessed as inhibition of virus-induced cytopathogenicity; type: functional; procedure, shortened: as §1
[16] = Cytotoxicity against human MT4 cells by MTT assay; type: cell-based
Procedure, shortened: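 Mock-infected MT-4 cells (6 × 10⁵ cells/ml) with serial five-fold compound dilutions in triplicate; MTT reduction read at 540 and 690 nm after 5 days, median OD of three wells; CC50 = concentration reducing OD540 of mock-infected control by 50%.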

Coxsackievirus B4 [17] = assay: Antiviral activity against Coxsackie virus B4 in human HeLa cells assessed as inhibition of virus-induced cytopathogenicity; type: functional; details: Enterovirus B; procedure, shortened: as §1
[18] = Cytotoxicity against human E6SM cells; type: cell-based; details: E6SM cells; procedure, shortened: as §3
[19] = system: Vesicular stomatitis virus; assay: Antiviral activity against in Vesicular stomatitis virus in human E6SM cells assessed as reduction of virus-induced cytopathogenicity; type: functional; procedure, shortened: as §1
Human alphaherpesvirus 2 [20] = assay: Antiviral activity against HSV2 G in human HEL cells assessed as reduction of virus-induced cytopathogenicity; type: functional; details: Human alphaherpesvirus 2, G; procedure, shortened: as §1
Human respirovirus 3 = assay: Antiviral activity against Parainfluenza 3 virus in african green monkey Vero cells assessed as reduction of virus-induced cytopathogenicity; type: functional; procedure, shortened: as §1
[21] = system: Vesicular stomatitis virus; assay: Antiviral activity against in Vesicular stomatitis virus in human HEL cells assessed as reduction of virus-induced cytopathogenicity; type: functional; procedure, shortened: as §1
Human alphaherpesvirus 3 [22] = assay: Antiviral activity against TK+ VZV OKA infected HEL cells assessed as reduction in virus plaque formation; type: functional, organism-based; details: Human alphaherpesvirus 3, OKA
Human betaherpesvirus 5 [23] = assay: Antiviral activity against human cytomegalovirus AD169 infected HEL cells assessed as reduction in virus plaque formation; type: functional, organism-based; details: Human betaherpesvirus 5, AD169, HEL
[24] = Cytotoxicity against human HEL cells assessed as alteration of cell morphology; type: cell-based; procedure, shortened: as §3

SMILES	MIC (Punta Toro virus) [µg/mL]	MIC [1] [µg/mL]	CC50 [2] [µg/mL]	Activity [3] [%]	IC50 [3] [µg/mL]	MIC (Human alphaherpesvirus 2 [4]) [µg/mL]	MIC (Human alphaherpesvirus 1 [5]) [µg/mL]	MIC (Human alphaherpesvirus 1 [6]) [µg/mL]	MIC (Coxsackievirus B4 [7]) [µg/mL]	MIC [8] [µg/mL]	MIC (Sindbis virus) [µg/mL]	MIC (Human alphaherpesvirus 1 [9]) [µg/mL]	MCC [10] [µg/mL]	Activity (Vero) [µg/mL]	Activity [11] [%]	IC50 [11] [µg/mL]	EC50 (Human alphaherpesvirus 3 [12]) [µg/mL]	MIC (Human alphaherpesvirus 1 [13]) [µg/mL]	EC50 (Human betaherpesvirus 5 [14]) [µg/mL]	MIC [15] [µg/mL]	other results
S=C(Nc1ccccc1)Nc1ccc(OCc2n[nH]c(=S)n2-c2ccccc2)cc1	> 16	> 16	> 50	5.5	> 30.6	> 80	> 80	> 80	> 16	> 16	> 16	> 80	80	80	4.5	> 41.5	39 (≈ 90 µM)	> 80	37 (≈ 85.3 µM)	> 16	CC50 [16]: 44.1 µg/mL (≈ 102 µM); MIC (Coxsackievirus B4 [17]): > 16 µg/mL; MCC [18]: 400 µg/mL; MIC [19]: > 80 µg/mL; MIC (Human alphaherpesvirus 2 [20]): > 80 µg/mL; MIC (Human respirovirus 3): > 16 µg/mL; MIC [21]: > 80 µg/mL; EC50 (Human alphaherpesvirus 3 [22]): 26 µg/mL (≈ 60 µM); EC50 (Human betaherpesvirus 5 [23]): > 20 µg/mL; MCC [24]: 400 µg/mL
CNC(=S)Nc1ccc(OCc2n[nH]c(=S)n2-c2ccccc2)cc1	> 80	> 80	> 50	0.5	> 83.5	> 400	> 400	> 400	> 80	> 80	> 80	> 400	400	400	2	> 113	> 100	> 400	> 100	> 80	CC50 [16]: ≥ 83.5 µg/mL; MIC (Coxsackievirus B4 [17]): > 80 µg/mL; MCC [18]: > 400 µg/mL; MIC [19]: > 400 µg/mL; MIC (Human alphaherpesvirus 2 [20]): > 400 µg/mL; MIC (Human respirovirus 3): > 80 µg/mL; MIC [21]: > 400 µg/mL; EC50 (Human alphaherpesvirus 3 [22]): > 100 µg/mL; EC50 (Human betaherpesvirus 5 [23]): > 100 µg/mL; MCC [24]: > 400 µg/mL
CCNC(=S)Nc1ccc(OCc2n[nH]c(=S)n2-c2ccccc2)cc1	> 80	> 80	> 50	1	> 15	> 400	> 400	> 400	80 (≈ 208 µM)	> 80	> 80	> 400	400	400	11	> 19.4	> 100	> 400	> 100	> 80	CC50 [16]: 22 µg/mL (≈ 57.1 µM); MIC (Coxsackievirus B4 [17]): > 80 µg/mL; MCC [18]: > 400 µg/mL; MIC [19]: > 400 µg/mL; MIC (Human alphaherpesvirus 2 [20]): > 400 µg/mL; MIC (Human respirovirus 3): > 80 µg/mL; MIC [21]: > 400 µg/mL; EC50 (Human alphaherpesvirus 3 [22]): > 100 µg/mL; EC50 (Human betaherpesvirus 5 [23]): > 100 µg/mL; MCC [24]: > 400 µg/mL
